In the library only some 4.4% were active in any assay of this set; here they are far more common.
TbMetRS inhib = blocks T. brucei methionyl-tRNA synthetase activity | purified T. brucei MetRS, ATP depletion, Kinase-Glo luminescence | inhibition, % at 11.9 µM | hit rate 0.4% among 360,000 | AID 624268;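 active = inhibition above a per-plate cutoff of the control wells' mean inhibition plus 3 SD, cut at about 5.5% in these data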
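technique = Kinase-Glo luminescence, ATP depletion format | system = purified MetRS (methionyl-tRNA synthetase) enzyme from Trypanosoma brucei | timing = 15 min preincubation, 2 h reaction, all 25 °C | evaluation = percent inhibition versus plate control medians | dosing = single dose, 11.9 µM final nominal, 0.9% final DMSO | also added = substrates ATP, L-methionine and bulk Escherichia coli tRNA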
bovine MsrA act = activates bovine MsrA enzyme. AID 602163. activation, % at 10.6 µM. purified bovine MsrA, absorbance read-out. hit rate 0.3% among 360,000; in the data active = activation above about 7.5%
AHR activator = activates the human aryl hydrocarbon receptor; P35869; AHR-responsive luciferase reporter cells, luminescence; activation, % at 5 µM; hit rate 2.5% among 320,000; AID 2796; in the data active = activation above about 47%
MsrA inhibitor = bovine MsrA inhibition | inhibition, % at 15.5 µM | purified bovine MsrA, absorbance read-out | AID 651718 | hit rate 0.75% among 360,000; in the data active = inhibition above about 4.5%
AI-2 QS modul = Vibrio harveyi AI-2 quorum sensing modulation | Vibrio harveyi JMH597 AI-2 luminescence/OD600 ratio, 9 h; hits give low values; strain lacks LuxN and CqsS sensors; 0 = neutral-control median | activity change, % at 7.5 µM | hit rate 0.4% among 300,000 | AID 2094; in the data active = activity change below about -75%, passing the limit was not always enough;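 also: luminescence divided by OD600 gain over 9 h not by final OD600 alone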
m5-HT2A agonist = mouse HTR2A agonism via beta-arrestin recruitment. P35363. CHO-K1 mHTR2A beta-arrestin complementation, luminescence; percent of 30 µM serotonin response. AID 624169. activation, % at 7.6 µM. hit rate 0.66% among 360,000;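 active = activation above a run cutoff, the mean activation of all tested compounds plus 3 SD, cut at about 14% in these data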
Target sequence (P35363 whole entry, looked up): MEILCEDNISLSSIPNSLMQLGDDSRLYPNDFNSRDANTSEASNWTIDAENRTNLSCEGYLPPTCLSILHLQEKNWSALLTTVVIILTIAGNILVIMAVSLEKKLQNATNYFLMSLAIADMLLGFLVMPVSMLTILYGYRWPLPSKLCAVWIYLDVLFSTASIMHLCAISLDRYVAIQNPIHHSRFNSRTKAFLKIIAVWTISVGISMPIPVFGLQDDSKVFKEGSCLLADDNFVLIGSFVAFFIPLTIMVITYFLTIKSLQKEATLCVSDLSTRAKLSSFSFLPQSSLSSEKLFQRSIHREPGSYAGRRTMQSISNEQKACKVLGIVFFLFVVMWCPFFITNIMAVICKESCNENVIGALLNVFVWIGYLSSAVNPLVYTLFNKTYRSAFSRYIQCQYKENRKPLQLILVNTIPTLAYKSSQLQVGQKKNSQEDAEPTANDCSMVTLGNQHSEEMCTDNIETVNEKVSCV
A number is an active result; n = inactive; x = not tested or not shown.

SMILES	TbMetRS inhib	bovine MsrA act	AHR activator	MsrA inhibitor	AI-2 QS modul	m5-HT2A agonist
COc1ccc(-c2coc3cc(OC)cc(O)c3c2=O)cc1	n	n	n	n	n	n
c1csc(-c2nn3c(C4COc5ccccc5O4)nnc3s2)c1 (centres undefined)	n	n	62	x	n	n
Cc1ccc(NS(=O)(=O)c2c(C(=O)N3CCCC3)c(C)n(C)c2C)cc1	n	n	n	n	n	n
O=S(=O)(Nc1ccc(C(O)(C(F)(F)F)C(F)(F)F)cc1)c1cccc2cccnc12	n	n	x	n	x	n
COc1ccc(NC(=O)c2cc3cc(C)ccc3n2C)c(OC)c1	n	n	59	n	n	n
Nc1nnc(SCC(=O)c2ccc3ccccc3c2)s1	x	x	48	n	n	x
COC(=O)c1cc2c(c3c4ccccc4n(S(=O)(=O)c4ccc(OC)cc4)c13)C(=O)N(Cc1ccc(C(F)(F)F)cc1)C2	x	x	x	n	x	x
O=C(Cc1c(F)cccc1Cl)Nc1cc(S(=O)(=O)N2CCOCC2)ccc1N1CCOCC1	n	n	x	n	x	n
NC(=O)c1ccsc1NC(=O)COC(=O)c1cc(Cl)ccc1O	n	n	n	n	n	n
Cc1c(/C=N/NC(=O)c2cccnc2)c2ccccn2c1C(=O)c1ccc(F)cc1	x	x	73	x	n	x
Cc1ccc(OCCSCc2nc3ccccc3[nH]2)cc1	6.8	n	n	n	n	n
Cc1[nH]c2ccccc2c1CC(=O)Nc1ccc(Nc2cccnc2)c(-c2cc(F)cc(F)c2)c1	x	x	x	n	x	x
Cn1nc(C(=O)NCc2ccccc2)c2c1-c1ccccc1S(=O)(=O)C2	n	n	n	n	x	n
O=C(N/N=C\c1ccco1)Nc1cccc(Cl)c1	n	n	52	n	n	n
O=C(Nc1ccc(Cl)c(Cl)c1)Nc1ccon1	n	n	71	n	n	n
Clc1nc(-c2ccccc2)cc(-c2ccc(Br)cc2)n1	n	n	69	x	n	n
Nc1ccc2nc(SCC(=O)c3ccccc3)sc2c1	n	n	49	n	n	n
Cc1cc(C(=O)Nc2sc3c(c2C#N)CCC3)no1	n	n	n	n	n	n
O=C(Nc1ccc(F)cc1)c1cccc(C(=O)Nc2ccc(F)cc2)c1	n	n	51	n	n	n
OC(c1ccccc1)(c1ccccc1)C1CCN(CCCOc2ccccn2)CC1	x	x	x	n	x	x
CCCCS(=O)(=O)N1CCCc2nc(-c3ccc(Br)cc3)ccc21	x	x	x	n	x	x
COc1nnc(-c2ccc(N3CCCCC3)c(NC(C)=O)c2)c2ccccc12	n	n	78	n	n	n
CC(=O)Nc1ccc(NC(=O)CCc2c(C)noc2C)cc1	n	n	x	n	x	n
CCCS(=O)(=O)n1nc(-c2ccc(OC)cc2OC)cc1N	n	n	62	n	n	n
COc1cccc(C(=O)N2CCC[C@@H]2C(=O)N2CCC[C@@H]2C(=O)NCc2ccccc2)c1	x	x	x	n	x	x
SMILES	TbMetRS inhib	bovine MsrA act	AHR activator	MsrA inhibitor	AI-2 QS modul	m5-HT2A agonist
CCN(CC)CCNC(=O)c1cc2c(s1)-c1ccccc1SC2	n	n	n	n	n	n
CCOC(=O)C1(Cc2cccc(Cl)c2)CCCN(C(=O)c2cc(C(C)C)nn2C)C1 (centres undefined)	n	n	n	n	n	n
CCOCC(=O)Nc1c(C(=O)Nc2ccc3c(c2)OCCO3)oc2ccccc12	n	n	65	n	n	n
CC1CCN(c2ccc(-c3ccc(NC(=O)C(F)(F)F)cc3)nn2)CC1	n	n	50	x	n	n
Cc1ccc2c(c1)sc(=NC(=O)c1cccs1)n2C	n	n	56	n	n	n
Nc1[nH]nc2c1NN(c1ccc(Cl)cc1Cl)N2	n	n	75	n	n	n
Cc1ccc(CN2CCNC(=O)C2CC(=O)NCc2cc(C)n(C)n2)cc1 (centres undefined)	n	n	n	n	n	n
Cc1nn(C)cc1C(=O)Nc1ccc2c(c1)OCCO2	n	n	47	n	n	n
COc1ccc(-c2nc3ccccn3c2C=O)cc1	n	n	55	n	n	n
COc1ccc(NC(=S)N(CCO)Cc2cc3c(C)cc(C)cc3[nH]c2=O)cc1	n	n	59	n	n	n
Cc1ccc(C(=O)CSc2nnc(-c3cccnc3)n2N)cc1	n	n	n	n	n	n
CCC(=O)Nc1cccc(-c2cn3ccsc3n2)c1	n	n	54	n	n	n
O=c1ccc(-c2ccc(S(=O)(=O)Nc3cccc(Br)c3)o2)n[nH]1	n	n	n	n	n	n
COc1ccc(-c2cc(C(F)(F)F)c(C#N)c(SCC(=O)O)n2)cc1	n	n	n	n	x	n
O=C(NCC1CCN(C(=O)C(=O)c2cc3ccccc3o2)CC1)c1cccnc1	x	x	x	n	x	x
COC(=O)c1cc2c(c3c4ccccc4n(S(=O)(=O)c4ccccc4)c13)C(=O)N(Cc1ccc(C(F)(F)F)cc1)C2	x	x	x	n	x	x
Cc1ccc(NC(=O)c2cc(-c3ccc(C)o3)nc3ccccc23)cc1	n	n	57	n	n	n
CS/C(N)=N/N=C/c1cc(Br)cc(Br)c1O	n	n	66	n	n	n
COCCN(CCOC)C(=O)[C@@H](Cc1ccccc1)NC(=O)[C@H]1O[C@@H](n2ccc(N)nc2=O)[C@H](O)[C@@H]1O	x	x	x	n	x	x
Oc1csc(Cc2nc(-c3ccc(-c4ccccc4)cc3)cs2)n1	n	n	65	n	n	n
COc1ccccc1C(=O)Nc1nc(-c2cccs2)c(NC(C)=O)s1	n	n	72	n	n	n
Cn1c(SCc2nc3ccccc3c(=O)[nH]2)nc2ccccc21	n	n	61	n	n	n
O=C(C(=O)N1CCC(CNS(=O)(=O)c2ccc(OC(F)(F)F)cc2)CC1)c1cc2ccccc2o1	x	x	x	n	x	x
N/C(=N\N=C\c1cccc([N+](=O)[O-])c1)c1nonc1N	n	n	n	n	n	n
O=C(CC1NCCc2ccccc21)Nc1ccc(Cl)cc1 (centres undefined)	n	n	75	n	n	n
SMILES	TbMetRS inhib	bovine MsrA act	AHR activator	MsrA inhibitor	AI-2 QS modul	m5-HT2A agonist
O=C(N/N=C1\C/C(=N\NC(=O)c2ccncc2)c2ccccc21)c1ccncc1	n	n	56	n	n	n
COc1cc(CNn2c(C)n[nH]c2=S)cc(Cl)c1OCc1ccccc1	n	n	n	n	n	n
CNC(=S)NNC(=O)c1sc(-c2cc(C)on2)nc1C	n	n	73.9	n	n	n
Cc1cc(Cl)c2cc3ccccc3cc2n1	n	n	52	n	n	n
COC(=O)Nc1nnc(/C=C/c2ccc(OC)cc2)s1	n	n	55	n	n	n
COc1ccc(Br)cc1/C=C/C(=O)Nc1ccc2ccccc2c1	n	n	49.8	n	n	n
CNC(=S)N1N=C(c2ccc(C)cc2)CC1c1ccc(OC)cc1 (centres undefined)	n	n	n	n	n	n
Cc1ccc(-c2nc3cc(N)ccc3o2)cc1	n	n	73	n	n	n

Source: PubChem (several laboratories)
